The nature of data set [1]: AUC (0 to 24 hrs) in Beagle dog at 240 mg/kg, po dosed for 14 days by LC/MS/MS method. Format: ADME, organism-based, Canis lupus familiaris. Further details: time < 24 hr, dose 240 mg/kg, route oral. The settings on record: plasma. The method, boiled down:
(§1)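 Beagle dogs (n = 6) dosed by oral gavage at 240 mg/kg daily for 14 consecutive days. Blood taken predose and at 0.25–24 h on days 1 and 14, plasma stored at −20 °C, analysed by validated LC/MS/MS. Half-life and AUC by model-independent methods; Cmax and MRT read from concentration–time data.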

Data set [2] can be described thus: Mean residence time in Beagle dog at 240 mg/kg, po dosed for 14 days by LC/MS/MS method. The settings on record: in vivo. Further details: dose 240 mg/kg, route oral. In kind it is ADME, organism-based, Canis lupus familiaris. In outline:
as §1

Data set [3] concerns the target Epidermal growth factor receptor (Homo sapiens, UniProt P00533). The settings on record: A-431, 0.001 to 10 uM.

Chain of Epidermal growth factor receptor (P00533 whole entry): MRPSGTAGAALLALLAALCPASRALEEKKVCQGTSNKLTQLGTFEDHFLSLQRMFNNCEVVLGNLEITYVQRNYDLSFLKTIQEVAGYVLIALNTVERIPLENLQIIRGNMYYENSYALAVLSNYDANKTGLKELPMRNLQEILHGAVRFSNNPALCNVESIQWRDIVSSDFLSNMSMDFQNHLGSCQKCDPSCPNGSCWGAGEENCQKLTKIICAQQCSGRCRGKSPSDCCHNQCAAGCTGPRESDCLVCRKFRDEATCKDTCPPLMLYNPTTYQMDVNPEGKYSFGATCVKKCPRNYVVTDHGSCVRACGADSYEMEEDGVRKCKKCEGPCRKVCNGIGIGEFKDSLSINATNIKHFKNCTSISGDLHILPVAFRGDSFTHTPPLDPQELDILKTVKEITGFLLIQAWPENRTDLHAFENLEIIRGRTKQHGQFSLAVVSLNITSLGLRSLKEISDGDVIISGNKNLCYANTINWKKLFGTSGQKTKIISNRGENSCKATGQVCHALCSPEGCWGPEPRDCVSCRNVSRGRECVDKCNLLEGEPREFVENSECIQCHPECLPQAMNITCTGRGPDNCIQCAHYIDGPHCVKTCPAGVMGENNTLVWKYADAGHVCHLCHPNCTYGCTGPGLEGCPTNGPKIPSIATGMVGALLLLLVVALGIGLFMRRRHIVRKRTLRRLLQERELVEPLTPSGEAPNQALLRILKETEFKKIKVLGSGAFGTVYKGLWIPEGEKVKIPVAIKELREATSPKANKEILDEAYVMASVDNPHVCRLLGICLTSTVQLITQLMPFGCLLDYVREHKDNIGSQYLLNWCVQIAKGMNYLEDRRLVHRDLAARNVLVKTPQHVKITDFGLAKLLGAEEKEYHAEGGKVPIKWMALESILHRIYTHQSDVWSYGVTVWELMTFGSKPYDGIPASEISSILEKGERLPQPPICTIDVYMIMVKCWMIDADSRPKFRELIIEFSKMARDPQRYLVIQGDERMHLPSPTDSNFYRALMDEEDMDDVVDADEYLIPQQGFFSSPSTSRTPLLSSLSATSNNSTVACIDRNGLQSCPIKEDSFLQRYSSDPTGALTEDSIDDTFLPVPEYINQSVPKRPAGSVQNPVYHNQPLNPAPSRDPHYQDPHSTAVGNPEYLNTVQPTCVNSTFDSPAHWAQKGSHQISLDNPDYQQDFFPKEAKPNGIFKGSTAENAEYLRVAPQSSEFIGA

`CN(C)[C@H](CS(C)(=O)=O)c1ccc(-c2ccc3ncnc(Nc4ccc(OCc5cccc(F)c5)c(Cl)c4)c3c2)o1` returned an exposure (AUC) at 24 h in data set [1] of 29.8 µg·h/mL. The mean residence time MRT in data set [2] was found to be 6.6 h. In data set [3], the inhibition entry is “Dose-dependent effect”.

What is called AUC is concentration integrated over time. A lower AUC goes with low exposure. One may read the MRT as a mean duration of stay, worked out from the concentration-time curve.

Source of the values: ChEMBL document CHEMBL3352165 (Eur J Med Chem, 2014).
